# In ChEMBL document CHEMBL1146655, “Novel thrombin inhibitors incorporating weakly basic heterobicyclic P1-arginine mimetics: optimization via modification of P1 and P3 moieties” (Bioorg Med Chem Lett, 2004):
# Legend:
# [1] = Dissociation constant was evaluated; format: physicochemical
# Coagulation factor X = Coagulation factor X (Homo sapiens, UniProt P00742); test: In vitro inhibition of Coagulation factor Xa.
# How it was run: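 Amidolytic assay with a chromogenic substrate for factor Xa. Ki was derived by the Cheng–Prusoff relation from IC50 values, or from velocity equations with and without inhibitor using the substrate Km.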
# [2] = Concentration required to double the activated partial thromboplastin time in human plasma; format: functional
# [3] = Selectivity for inhibition of thrombin over trypsin.
# How it was run: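 Ratio Ki(trypsin)/Ki(thrombin). Both Ki values came from chromogenic-substrate amidolytic assays, each derived by Cheng–Prusoff from IC50 or from velocity equations with and without inhibitor using the relevant Km.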
# Prothrombin = Prothrombin (Homo sapiens, UniProt P00734); test: In vitro inhibition of human thrombin.
# Serine protease 1 = biological target: T1, Serine protease 1 (Bos taurus, UniProt P00760); test: In vitro inhibition of bovine trypsin.
# T1 sequence (P00760 whole entry): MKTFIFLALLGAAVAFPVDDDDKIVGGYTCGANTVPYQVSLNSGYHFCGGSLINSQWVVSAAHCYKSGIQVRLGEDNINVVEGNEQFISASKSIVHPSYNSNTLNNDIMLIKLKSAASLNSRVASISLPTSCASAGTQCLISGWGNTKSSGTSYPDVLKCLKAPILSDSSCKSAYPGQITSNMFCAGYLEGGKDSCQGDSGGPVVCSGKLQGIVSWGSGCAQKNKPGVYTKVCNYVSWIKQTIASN
# How it was run: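 Amidolytic assay of thrombin, trypsin and factor Xa activity with chromogenic substrates. Ki was derived by the Cheng–Prusoff relation from IC50, or from reaction velocity equations with and without inhibitor using the substrate Km. Thrombin-over-trypsin selectivity was taken as the ratio Ki(trypsin)/Ki(thrombin).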
# [4] = Concentration required to double the thrombin time in human plasma; format: functional
# [5] = Concentration required to double the prothrombin time in human plasma; format: functional
# Chain of Coagulation factor X (P00742 41-179 limits assumed): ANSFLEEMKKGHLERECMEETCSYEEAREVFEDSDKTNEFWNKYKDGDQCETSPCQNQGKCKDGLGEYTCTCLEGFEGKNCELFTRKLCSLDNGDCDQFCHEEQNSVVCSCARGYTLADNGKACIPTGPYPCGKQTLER
# Chain of Coagulation factor X (P00742 235-488 limits assumed): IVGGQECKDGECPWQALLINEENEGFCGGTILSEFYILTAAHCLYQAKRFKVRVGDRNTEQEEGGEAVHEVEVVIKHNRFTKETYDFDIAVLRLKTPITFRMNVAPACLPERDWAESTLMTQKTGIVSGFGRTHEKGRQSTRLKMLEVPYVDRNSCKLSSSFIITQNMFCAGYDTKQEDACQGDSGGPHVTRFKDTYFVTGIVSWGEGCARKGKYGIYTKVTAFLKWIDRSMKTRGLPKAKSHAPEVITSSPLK
pKa [1],Ki (Coagulation factor X),Selectivity [3],Ki (Prothrombin),Ki (Serine protease 1),Compound,2x APTT [2],TT [4],PT [5]
6.1,225 µM,3700,0.071 µM,263 µM,Cc1ccc(NS(=O)(=O)Cc2ccccc2)c(=O)n1CC(=O)N[C@@H]1CCc2nc(N)sc2C1,9.52 µM,–,–
6.1,> 300 µM,> 8000,0.1 µM,> 800 µM,Cc1ccc(NS(=O)(=O)Cc2ccc(F)cc2)c(=O)n1CC(=O)NC1CCc2nc(N)sc2C1 (stereo not given),28.7 µM,5.1 µM,57.7 µM
3.17,> 200 µM,65,0.042 µM,2.71 µM,Cc1ccc(NS(=O)(=O)Cc2ccccc2)c(=O)n1CC(=O)NC1CCc2c(sc(=N)n2N)C1 (stereo not given),2.4 µM,–,–
6.1,176 µM,> 123,–,> 700 µM,Cc1ccc(NS(=O)(=O)Cc2ccc(F)cc2)c(=O)n1CC(=O)N[C@H]1CCc2nc(N)sc2C1,–,–,–
4,228 µM,> 2900,0.102 µM,> 300 µM,Cc1ccc(CS(=O)(=O)Nc2ccc(C)n(CC(=O)NCC3CCc4n[nH]cc4C3)c2=O)cc1 (stereo not given),18.8 µM,3.4 µM,26.8 µM
–,92 µM,2170,0.12 µM,–,Cc1ccc(NS(=O)(=O)Cc2ccccc2)c(=O)n1CC(=O)NC1CCc2nc(N)sc2C1 (stereo not given),36.5 µM,6.6 µM,41.4 µM
6.1,80 µM,2460,0.1 µM,246 µM,Cc1ccc(CS(=O)(=O)Nc2ccc(C)n(CC(=O)NC3CCc4nc(N)sc4C3)c2=O)cc1 (stereo not given),31.3 µM,12 µM,56 µM
4,314 µM,1720,0.149 µM,258 µM,Cc1ccc(NS(=O)(=O)Cc2ccc(F)cc2)c(=O)n1CC(=O)NCC1CCc2n[nH]cc2C1 (stereo not given),15.8 µM,3.9 µM,34 µM
4,75 µM,> 1910,0.157 µM,> 300 µM,Cc1ccc(NS(=O)(=O)Cc2ccc(F)cc2Cl)c(=O)n1CC(=O)NCC1CCc2n[nH]cc2C1 (stereo not given),50 µM,10.8 µM,120 µM
6.1,371 µM,253,1.16 µM,–,Cc1ccc(NS(=O)(=O)Cc2ccccc2)c(=O)n1CC(=O)N[C@H]1CCc2nc(N)sc2C1,–,–,–
6.1,179 µM,38,1.34 µM,–,CCCCS(=O)(=O)Nc1ccc(C)n(CC(=O)NC2CCc3nc(N)sc3C2)c1=O (stereo not given),–,–,–
6.1,200 µM,28,2.3 µM,64.3 µM,CCCS(=O)(=O)Nc1ccc(C)n(CC(=O)NC2CCc3nc(N)sc3C2)c1=O (stereo not given),–,–,–
4,252 µM,757,0.562 µM,425 µM,Cc1ccc(NS(=O)(=O)Cc2cccc(C(F)(F)F)c2)c(=O)n1CC(=O)NCC1CCc2n[nH]cc2C1 (stereo not given),447 µM,36.6 µM,293 µM
6.1,69 µM,–,0.157 µM,1920 µM,Cc1ccc(NS(=O)(=O)Cc2ccc(F)cc2Cl)c(=O)n1CC(=O)NC1CCc2nc(N)sc2C1 (stereo not given),94 µM,93.8 µM,–
–,–,> 2940,–,> 500 µM,Cc1ccc(NS(=O)(=O)Cc2ccccc2)c(=O)n1CC(=O)NCC1CCc2n[nH]cc2C1 (stereo not given),20.5 µM,5.2 µM,30.6 µM
6.5,–,–,3.8 µM,–,CCCS(=O)(=O)Nc1ccc(C)n(CC(=O)NCC2CCc3nc(N)sc3C2)c1=O (stereo not given),–,–,–
6.1,> 500 µM,> 9090,0.077 µM,> 700 µM,Cc1ccc(NS(=O)(=O)Cc2ccc(F)cc2)c(=O)n1CC(=O)N[C@@H]1CCc2nc(N)sc2C1,20.1 µM,–,–
6.1,81 µM,> 300,–,> 200 µM,Cc1ccc(NS(=O)(=O)Cc2cccc(C(F)(F)F)c2)c(=O)n1CC(=O)NC1CCc2nc(N)sc2C1 (stereo not given),428 µM,125 µM,435 µM
3.17,131 µM,201,0.022 µM,8.06 µM,Cc1ccc(NS(=O)(=O)Cc2ccc(F)cc2)c(=O)n1CC(=O)NC1CCc2c(sc(=N)n2N)C1 (stereo not given),22.6 µM,–,–
